Results on one compound are retold here after ChEMBL document CHEMBL1671684, “In vitro resistance profile of the hepatitis C virus NS3/4A protease inhibitor TMC435” (Antimicrob Agents Chemother, 2010).

Test [1] can be described thus: Inhibition of Hepatitis C virus subtype 2a NS3/4A protease.
A short description of test [2]: Inhibition of Hepatitis C virus subtype 5a NS3/4A protease. Further details: […].
Test [3] in a line: Inhibition of Hepatitis C virus subtype 3a NS3/4A protease. Further details: […].
In test [4] the test system is Hepatitis C virus. The experiment in a line: Antiviral activity against Hepatitis C virus subtype 2a JFH1 infected in HuH7.5 cells assessed as delay in occurrence of the viral-induced CPE at 500 nM after 3 days by luciferase reporter assay. In kind it is functional, organism-based. To be noted: Hepacivirus hominis.
Test [5] relates to Hepatitis C virus. As to the kind of experiment: Antiviral activity against Hepatitis C virus subtype 2a JFH1 infected in HuH7.5 cells assessed as decline in viral RNA replication at 500 nM after 14 passages by TaqMan RT-PCR. Format: functional, organism-based. To be noted: Hepacivirus hominis. The essentials: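 Huh7.5 cells electroporated with JFH-1wt RNA (genotype 2a, no reporter) in Cytomix with 2 mM ATP and 5 mM glutathione, then 500,000 cells seeded. From day 3, cells passaged with inhibitor at 500 nM or vehicle. HCV RNA quantified at each passage by TaqMan real-time RT-PCR, normalised to host RPL13A RNA by comparative CT. Day-3 level set as 100%.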

The subject of test [6] is Hepatitis C virus. As to the kind of experiment: Antiviral activity against Hepatitis C virus infected in HuH7 cells assessed as cell viability at 2.5 times EC50 after 2 to 3 weeks by neutral red assay in presence of 1,000 ug/ml G418. In kind it is functional, organism-based. Conditions: Hepacivirus hominis; Huh-7. Put shortly:
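Huh7-Luc genotype 1b (con1, clone ET) replicon cells, 20,000 per 10-cm dish in DMEM with 1,000 μg/ml G418. Cells got one inhibitor or a two-inhibitor combination, dosed as multiples of each inhibitor's EC50 from a genotype 1b luciferase replicon assay. Held at 37°C, 5% CO2, with medium plus compound refreshed twice weekly. After 2–3 weeks, surviving colonies were stained with neutral red and counted. Three independent experiments.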

Test [7] has as its system Hepatitis C virus. As to the kind of experiment: Antiviral activity against Hepatitis C virus subtype 1a infected in human assessed as suppression of viral RNA level at 200 mg administered SID for 5 days measured after 3 days last postdose. Conditions: Hepacivirus hominis. Format: functional, organism-based.

Activity calls are given as the source filed them. The rule behind the calls is not given here.

Regarding `COc1ccc2c(O[C@@H]3C[C@H]4C(=O)N[C@]5(C(=O)NS(=O)(=O)C6CC6)C[C@H]5/C=C\CCCCN(C)C(=O)[C@@H]4C3)cc(-c3nc(C(C)C)cs3)nc2c1C` [SIMEPREVIR], the IC50 in test [1] is less than 13 nM; in test [2] it was less than 13 nM; in test [3] it was 37 nM. Further, the inhibition result in the test on Hepatitis C virus [4], in the test with Hepatitis C virus [5] and in the test with Hepatitis C virus [7] was “Active” each time. The inhibition entry with Hepatitis C virus [6] is “inactive”.
